Hits are enriched below; roughly 4.6% of the tested compounds scored in any of these assays.
GPR7 antag: blocks human GPR7 receptor signaling. P48145. GPR7-expressing cells, fluorescence antagonist assay. inhibition, % at 4.4 µM. 1.1% of 290,000 active. AID 1861; in the data active = inhibition above about 16%, passing the limit was not always enough;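 also: cells stimulated with the agonist NPW; 0% = agonist with vehicle and 100% = vehicle without agonist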
Target sequence (P48145 whole entry, looked up): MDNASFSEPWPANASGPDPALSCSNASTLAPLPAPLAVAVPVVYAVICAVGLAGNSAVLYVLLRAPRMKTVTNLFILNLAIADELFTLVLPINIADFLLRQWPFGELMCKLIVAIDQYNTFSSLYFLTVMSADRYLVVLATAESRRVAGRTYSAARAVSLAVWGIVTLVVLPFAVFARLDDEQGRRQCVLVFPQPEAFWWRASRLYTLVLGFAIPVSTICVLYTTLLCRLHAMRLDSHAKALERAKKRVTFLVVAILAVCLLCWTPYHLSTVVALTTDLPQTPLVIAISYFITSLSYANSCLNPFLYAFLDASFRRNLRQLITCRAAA
OX1R antag-1: antagonists of human orexin 1 receptor. AID 434989. 0.43% of 330,000 active. inhibition, % at 5 µM. O43613. CHO/OX1R cells, Fluo-8 calcium fluorescence, orexin A;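 active = inhibition above its plate's threshold, mean inhibition of all tested compounds on the plate plus 3 SD, cut at about 37% in these data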;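 also: 0% = orexin A challenge wells and 100% = SB-334867-A antagonist wells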
TAAR1 ag: human TAAR1 agonism; CHO RD-HGA16 TAAR1, Fluo-8 calcium fluorescence; vehicle wells 0%, saturating PEA agonist 100%; activation, % at 3 µM; 0.99% of 360,000 active; AID 624467;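 active = activation above the mean activation of all test compounds in the run plus 3 SD, cut at about 38% in these data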
Target sequence (Q96RJ0 whole entry, looked up): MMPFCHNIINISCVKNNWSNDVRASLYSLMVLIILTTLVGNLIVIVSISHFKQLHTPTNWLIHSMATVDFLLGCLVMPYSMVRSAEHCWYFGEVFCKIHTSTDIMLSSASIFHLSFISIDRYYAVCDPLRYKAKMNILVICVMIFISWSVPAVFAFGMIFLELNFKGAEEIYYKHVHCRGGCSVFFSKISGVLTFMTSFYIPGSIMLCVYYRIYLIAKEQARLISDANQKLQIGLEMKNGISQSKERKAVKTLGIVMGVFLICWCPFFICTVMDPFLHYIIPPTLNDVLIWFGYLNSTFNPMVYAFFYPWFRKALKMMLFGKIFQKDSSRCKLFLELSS
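Benchmarks: low control DMSO, high control PEA (EC100); System: CHO RD-HGA16 cells carrying human TAAR1 plus Gα16; Detection: Fluo-8 fluorescence, 5 s baseline then 140 s kinetic read; Schedule: 17-24 h plating, Fluo-8 75 min 37 °C, 30 min RT; Read-out basis: % activation from peak over basal fluorescence ratio, DMSO-to-PEA scaled.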
TAAR1 antag: human TAAR1 antagonism; CHO RD-HGA16 TAAR1, Fluo-8 calcium fluorescence, antagonist; inhibition, % at 3 µM; 1.5% of 360,000 active; AID 624466;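 active = inhibition above a per-plate cutoff, the mean inhibition of test compounds on that plate plus 3 SD, cut at about 49% in these data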;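 also: 0% = DMSO plus EC80 beta-PEA response and 100% = DMSO alone without agonist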
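Material: RD-HGA16 CHO cells with stable hTAAR1 and Gα16; Dosing: single nominal final test compound concentration of 3 µM; Schedule: seeding 17-24 h prior, 75-min 37 °C, 30-min RT dye loading; Detection: kinetic Fluo-8 calcium fluorescence measurement; Measure: % inhibition from peak post-agonist over basal fluorescence ratio; Benchmarks: vehicle and agonist controls.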
CHO parental Ca: signal in parental CHO cells, OX1R antagonist counter-screen; parental CHO-K1, ATP-induced calcium, Fluo-8 fluorescence; inhibition, % at 5.6 µM; 0.63% of 330,000 active; AID 463079;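 active = inhibition above that plate's mean sample inhibition plus 3 SD, cut at about 26% in these data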;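 also: 0% = ATP-challenged DMSO wells and 100% = DMSO wells without ATP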
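Test system: parental CHO cells; detection: calcium-sensitive Fluo-8 fluorescence; evaluation: percent inhibition of calcium signal; also added: ATP as calcium-mobilizing challenge; repeats: one well per compound; control set: ATP-challenged DMSO wells low, unchallenged DMSO wells high; compound: single nominal dose of 5.6 µM per compound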
OX1R antag-2: OX1R (human) antagonism; O43613; OX1R-expressing cells, FRET antagonist read-out; inhibition, % at 6.6 µM; 1.8% of 330,000 active; AID 485270; in the data active = inhibition mostly above about 38%, no sharp cut-off; inactive = mostly below about 40%;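 also: 0% = agonist challenge alone and 100% = reference antagonist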
nonsel antag count: nonselective antagonist in TAAR1 antagonist counter-screen. shares compounds with TAAR1 antag. counterscreen cell line, calcium fluorescence, antagonist mode. 77% of 2,400 active. inhibition, % at 3 µM; in the data active = inhibition above about 22%;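 also: CHO-Ga16 host cells stimulated with ATP at an EC80 level; 0% = agonist EC80 plus vehicle and 100% = vehicle without agonist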
TAAR1 antag conf: human TAAR1 antagonism, confirmed | shares compounds with TAAR1 antag | TAAR1-expressing cells, fluorescence antagonist read-out | 40% of 2,400 active | inhibition, % at 3 µM | AID 651785; in the data active = inhibition above about 49%;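 also: CHO-Ga16 host cells challenged with agonist PEA near its EC80; 0% = agonist at EC80 plus vehicle and 100% = vehicle with no agonist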
Ga16 ag counter: nonselective Ga16 agonist in TAAR1 antagonist counter-screen | Ga16-expressing cells, calcium fluorescence, agonist counterscreen | 18% of 2,400 active | AID 651953 | shares compounds with TAAR1 antag | activation, % at 3 µM; in the data active = activation above about 12%;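 also: 0% = vehicle wells and 100% = saturating stimulus response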
TAAR1 ag counter: TAAR1 agonism, antagonist counter-screen; shares compounds with TAAR1 antag; hTAAR1 cell line, fluorescence activation, agonist mode; activation, % at 3 µM; 2% of 2,400 active; AID 651955; in the data active = activation above about 37%;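 also: CHO cells stably expressing TAAR1 with calcium dye readout; 0% = DMSO vehicle and 100% = full agonist response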
* = called active by the depositor; / = not tested or not shown.

SMILES	GPR7 antag	OX1R antag-1	TAAR1 ag	TAAR1 antag	CHO parental Ca	OX1R antag-2	nonsel antag count	TAAR1 antag conf	Ga16 ag counter	TAAR1 ag counter
COc1cc(C(=O)NC2CCN(Cc3ccccc3)CC2)cc(Cl)c1OC	9.0	-16.9	-0.1	-4.7	-15.7	2.4	/	/	/	/
O=c1/c(=C\c2cccn2-c2ccccc2)sc2nc3ccccc3n12	-5.3	/	1.3	6.8	/	/	/	/	/	/
Cc1ccc(-n2c(=O)cc(N3CCC(C)CC3)[nH]c2=O)cc1	-10.4	-0.5	3.7	-12.1	-16.0	-1.7	/	/	/	/
O=C(NCc1cccc(CNC(=O)c2ccco2)c1)c1ccco1	-11.4	-15.9	12.8	0.3	-21.3	7.5	/	/	/	/
COc1ccc(C(=O)Nc2cccc(NC(=O)c3ccc(OC)c(OC)c3)n2)cc1OC	-1.7	-13.6	25.2	62.1*	-4.5	13.8	35.3*	54.8*	10.5	7.4
O=C(N[C@H](Cc1ccccc1)C(=O)O)[C@H]1O[C@@H](n2ccc(=O)[nH]c2=O)[C@H](O)[C@@H]1O	/	/	3.6	-22.6	/	/	/	/	/	/
O=C1[C@H]2[C@@H](/C=C/c3ccccc3)N3C(=O)CN(Cc4ccccn4)C(=O)[C@@]3(Cc3ccccc3)[C@H]2C(=O)N1c1ccccc1	-10.3	-31.7	23.4	69.7*	-18.0	16.3	28.1*	48.3	10.2	8.3
CCOC(=O)C1=C(C)NC(C)=C(C(=O)OCC)C1C(=O)OCC(=O)NC1CCCCC1	/	-14.2	18.0	61.1*	-3.9	14.8	27.4*	52.0*	10.4	15.6
COc1ccc(S(=O)(=O)N2CCCCCC2)cc1C(=O)N(C)CC(=O)Nc1ccc(Cl)c(Cl)c1	/	-13.2	3.9	6.9	-11.7	10.3	/	/	/	/
CCOC(=O)N1CCN(CC(O)COc2ccccc2C(C)C)CC1 (configuration not stated)	-8.6	-24.1	7.1	8.4	-26.8	10.6	/	/	/	/
O=C(Nc1nccs1)C1CCCN1S(=O)(=O)c1ccc(Cl)cc1 (configuration not stated)	0.8	4.8	4.7	-9.5	-16.9	22.9	/	/	/	/
CCCCN(C(=O)c1ccc([N+](=O)[O-])s1)c1c(N)n(CC(C)C)c(=O)[nH]c1=O	/	-8.2	-0.1	-9.2	-1.0	29.0	/	/	/	/
COCC#Cc1ccc2c(c1)O[C@H](CN(C)C(=O)c1ccccc1)[C@@H](C)CN([C@H](C)CO)S2(=O)=O	/	/	0.7	-26.0	/	/	/	/	/	/
O=C(CN1CCN(c2ccccn2)CC1)Nc1ccccc1C(=O)Nc1ccccc1	/	-19.8	9.9	64.5*	-19.2	11.5	27.3*	43.8	7.2	5.8
CCC(=O)N(CCc1ccccc1C)Cc1cc2ccc(C)cc2[nH]c1=O	2.1	-44.2	19.7	60.4*	-22.7	9.0	28.5*	49.2*	11.4	12.9
O=C1c2ccccc2C(c2nnnn2-c2ccc3c(c2)OCCO3)N1Cc1ccco1 (configuration not stated)	/	/	2.0	-12.5	/	/	/	/	/	/
Oc1ccc(/C=N/Nc2nc(-c3cccnc3)nc3ccccc23)c(O)c1	-14.6	-14.0	14.6	80.9*	-14.0	6.1	23.1*	44.3	7.6	9.7
COc1ccc(/C=C(\C#N)C(=O)c2c(C)[nH]c3ccccc23)cc1OC	-4.2	-18.2	5.4	58.8*	-11.6	25.8	16.6	32.1	2.2	3.0
O=C(COc1ccc(Cl)cc1)Nc1ccc(N2CCN(C(=O)c3ccco3)CC2)cc1	0.9	17.4	22.8	79.7*	-1.9	14.7	41.9*	45.9	12.1*	27.7
C=CC[C@@H](CC(=O)N[C@@H](CO)Cc1ccccc1)C(=O)NC[C@H](OC(=O)[C@@H](CC=C)Cc1ccc(F)cc1)c1ccccc1	/	7.3	19.8	63.5*	-17.7	12.0	32.3*	53.9*	9.8	11.0
O=C(CSc1nc2ncc(Br)cc2[nH]1)Nc1ccccc1-c1ccccc1	-6.3	17.1	20.0	-24.7	-2.3	35.9	/	/	/	/
CSc1cccc(NC(=O)CCn2c(=O)c3cccn3c3cccnc32)c1	-3.9	-15.0	22.9	56.6*	-13.3	32.4	24.7*	48.1	9.2	16.9
Cc1ccc(-c2nc(N/N=C/c3ccncc3)c3ccccc3n2)cc1	7.5	-19.9	11.0	56.6*	-8.4	-1.5	27.2*	44.2	4.3	1.4
CCOc1ccc(OCCSc2nc3ccccc3c(=O)[nH]2)cc1	-8.3	-5.7	33.2	62.5*	-4.3	4.2	9.0	26.5	8.3	15.7
Cc1oc2cc(O)cc(C)c2c(=O)c1-c1cnn(-c2ccccc2)c1	-1.0	-6.7	4.2	57.5*	-7.7	57.7	32.9*	44.6	8.2	4.5
SMILES	GPR7 antag	OX1R antag-1	TAAR1 ag	TAAR1 antag	CHO parental Ca	OX1R antag-2	nonsel antag count	TAAR1 antag conf	Ga16 ag counter	TAAR1 ag counter
O=C(CSc1nc(-c2ccccc2)cs1)NC(=O)NCc1ccco1	-14.7	-13.2	7.2	54.0*	-8.5	14.8	30.0*	41.5	5.2	1.8
COc1ccc(-c2nc(C#N)c(NCc3ccccc3Cl)o2)cc1	-13.5	-13.0	16.3	52.6*	-7.9	13.8	3.6	7.1	1.4	6.2
COC(=O)c1ccc2nc(-c3ccccc3)c(Cc3ccccc3OC)n2c1	/	/	-1.0	-30.2	/	/	/	/	/	/
CC1CCN(S(=O)(=O)N2CCC(C(=O)NCc3ccc(F)cc3Cl)CC2)CC1	/	/	3.0	6.1	/	/	/	/	/	/
Cc1ccc(C)c(S(=O)(=O)N2CCCC2CNC(=O)C(=O)NCCc2ccccc2)c1 (configuration not stated)	/	-2.8	19.8	68.5*	-22.2	38.1*	30.7*	47.2	11.3	35.1
O=C1NC[C@H](CCCCN2CCN(CCC3CCCCC3)C(=O)C2=O)N(CCc2ccccc2)C1=O	/	/	1.8	-8.1	/	/	/	/	/	/
O=C(N[C@H](C(=O)N1CCC[C@H]1C(=O)NC1CCCC1)c1ccccc1)c1ccccc1	/	/	1.3	-1.3	/	/	/	/	/	/
O=C1c2ccccc2C(=O)N1CCC#Cc1ccc2cc(CCCO)oc(=O)c2c1	/	43.7	19.1	69.0*	2.5	8.4	61.3*	75.5*	23.8*	35.7
CCN(CC(=O)Nc1ccccc1OC)C(=O)c1cc(-c2ccccc2)nn1-c1ccccc1	/	-26.8	2.4	60.6*	-9.5	21.5	21.2	32.1	6.9	-0.6

Assay outcomes (PubChem)
